Assay outcomes as filed in PubChem BioAssay.
This is a sample that favours compounds with a hit; in the whole collection about 1.3% have one here.
G6PDH counter-1: L. mesenteroides G6PDH inhibition counter-screen; Purified L. mesenteroides G6PDH, diaphorase/resazurin coupled fluorescence, 45 min; inhibition, % at 5 µM; actives 0.12% (n = 200,000); in the data active means inhibition above about 50%
PfGluPho inh: PfG6PD (Plasmodium falciparum) enzyme inhibition; PfGluPho enzyme, NADPH resazurin-diaphorase fluorescence; inhibition, % at 20 µM; actives 0.78% (n = 350,000);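 active means inhibition reaching at least a set limit at 20 µM in the primary screen, cut at about 59% in these data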
Diaph inh CS: counter-screen for diaphorase-based assays: diaphorase inhibitors and chemical oxidizers; diaphorase resazurin-to-resorufin fluorescence, NADH, 16 min; bacterial (C. kluyveri) enzyme, not human; inhibition, % at 20 µM; actives 0.69% (n = 190,000); AID 1217;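 active means primary screen inhibition at 20 µM above a set limit, cut at about 50% in these data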
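controls = No-NADH positive control and DMSO neutral control | system = Clostridium kluyveri diaphorase enzyme | timing = reaction incubation of 16 min at room temperature | signal = resorufin fluorescence 544/590 nm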
TbHK1 inh: blocks Trypanosoma brucei hexokinase 1 activity | inhibition, % at 10 µM | actives 0.11% (n = 220,000) | recombinant TbHK1, G6PDH-coupled NADH A340;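 active means inhibition of 50% or more in the single-dose primary screen; inactive means inhibition below 50%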
HKDC1 inhibitor: HKDC1 (human) hexokinase inhibition; Q2TB90; recombinant HKDC1, G6PDH/diaphorase resazurin coupled fluorescence; inhibition, % at 20 µM; actives 0.16% (n = 340,000); AID 493160;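 active means inhibition above about 35% when tested at 20 µM, limit read from the data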
Target sequence (Q2TB90 whole entry, looked up): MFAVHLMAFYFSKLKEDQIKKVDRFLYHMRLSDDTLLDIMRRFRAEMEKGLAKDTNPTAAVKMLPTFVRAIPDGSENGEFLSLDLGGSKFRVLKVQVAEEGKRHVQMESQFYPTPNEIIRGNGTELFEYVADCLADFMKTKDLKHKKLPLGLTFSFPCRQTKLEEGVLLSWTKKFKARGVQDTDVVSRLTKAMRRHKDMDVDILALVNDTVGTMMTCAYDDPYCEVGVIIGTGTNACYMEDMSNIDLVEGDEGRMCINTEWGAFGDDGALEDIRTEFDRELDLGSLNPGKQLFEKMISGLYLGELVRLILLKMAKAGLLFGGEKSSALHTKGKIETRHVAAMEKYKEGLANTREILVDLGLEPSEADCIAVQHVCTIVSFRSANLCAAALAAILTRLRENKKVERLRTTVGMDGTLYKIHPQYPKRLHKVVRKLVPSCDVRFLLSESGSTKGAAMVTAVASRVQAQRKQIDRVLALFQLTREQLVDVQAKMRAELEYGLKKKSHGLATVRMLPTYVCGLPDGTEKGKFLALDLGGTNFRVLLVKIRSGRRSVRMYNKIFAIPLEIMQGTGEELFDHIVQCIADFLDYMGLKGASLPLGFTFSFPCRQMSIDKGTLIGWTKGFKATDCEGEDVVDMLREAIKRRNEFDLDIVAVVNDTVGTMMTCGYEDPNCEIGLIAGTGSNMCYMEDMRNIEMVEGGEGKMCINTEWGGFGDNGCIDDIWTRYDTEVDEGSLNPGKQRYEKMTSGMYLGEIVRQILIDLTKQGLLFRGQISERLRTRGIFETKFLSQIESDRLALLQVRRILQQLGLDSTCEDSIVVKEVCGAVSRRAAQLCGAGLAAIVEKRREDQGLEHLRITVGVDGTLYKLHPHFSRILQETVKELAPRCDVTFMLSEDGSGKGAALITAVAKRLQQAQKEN
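Assay system: recombinant HKDC1 hexokinase; detection: coupled resazurin fluorescence, excitation 525 nm, emission 613 nm; benchmarks: DMSO-plus-enzyme-mix negative control, buffer-substituted positive control; compound dosing: single 20 µM dose; schedule: 90 min at room temperature in dark; also added: glucose plus 1 mM ATP as hexokinase substrates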
G6PDH counter-2: Leuconostoc glucose-6-phosphate dehydrogenase inhibition, counter-screen; shares compounds with TbHK1 inh; purified G6PDH, NADH absorbance, 1 h; inhibition, % at 10 µM; actives 7% (n = 210);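 active means at least 50% inhibition in the glucose-6-phosphate dehydrogenase coupled counterscreen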
TbHK1 rescreen: T. brucei hexokinase 1 inhibition, rescreen; shares compounds with TbHK1 inh; recombinant TbHK1, G6PDH-coupled NADH A340 absorbance; inhibition, % at 10 µM; actives 10% (n = 210); AID 2560;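 active means inhibition of at least 50% in both of the two screening runs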
HKDC1 act conf2: HKDC1 (human) activation, single-dose confirmed; recombinant HKDC1, G6PDH/diaphorase resazurin fluorescence; hits give low values; actives 14% (n = 740); inhibition, % at 20 µM; shares compounds with HKDC1 inhibitor;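 active means inhibition at or below a set negative limit, negative inhibition meaning the enzyme was activated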
Hits are given with their value; - = inactive; . = not tested or not shown.

SMILES	G6PDH counter-1	PfGluPho inh	Diaph inh CS	TbHK1 inh	HKDC1 inhibitor	others
O=P(Oc1ccccc1)(Oc1ccccc1)N1CCOCC1	.	-	.	.	-
N/C(=N\N=C/c1ccc(-c2ccc(O)c(C(=O)O)c2)o1)N[N+](=O)[O-]	-	-	57	-	-
Cc1cc2c(C(C)C)c(O)c(O)c(C=O)c2c(O)c1-c1c(C)cc2c(C(C)C)c(O)c(O)c(C=O)c2c1O	-	.	64	-	.
CN1C(=O)/C(=C\c2ccc(Br)s2)C(=O)NC1=S	.	60	.	.	-
CN(C)CP(=O)(O)CN(C)C=O	-	-	-	51	-	G6PDH counter-2=-;TbHK1 rescreen=-
COc1ccc(CN2CCN(C(=O)COc3cccc(C)c3)CC2)c(OC)c1	-	-	-	-	-
Cn1ncnc2c(=O)n(C)c(=O)nc1-2	72	122	56	.	69
C=CCN1C(=O)C2(C(C(=O)OCC)=C(N)Oc3ccccc32)C2=C1CCCC2=O (stereo not drawn)	-	-	-	-	-
COc1ccc(OC)c(N2C(=O)NC(=O)/C(=C\c3ccc([N+](=O)[O-])s3)C2=O)c1	-	-	-	-	-
O=C1NC(=O)N(c2ccccc2)C(=O)/C1=C\c1ccc([N+](=O)[O-])o1	.	.	.	-	.
C[C@@]1(CO)[C@H](O)CC[C@@]2(C)[C@H]1CC[C@H]1C[C@@H]3C[C@@]12CC[C@]3(O)CO	54	.	-	-	.
CCOP1(=S)Oc2cc3c(cc2C(C(=O)OC)(C(F)(F)F)O1)OCO3 (stereo not drawn)	-	64	-	-	-
CCOc1ccc(N2C(=O)/C(=C/c3ccco3)C(=O)NC2=S)cc1	.	-	.	.	81
O=C(O)c1ccc2c(c1)C1C(Cl)C(Sc3ccccc3[N+](=O)[O-])CC1C(c1cccc([N+](=O)[O-])c1)N2 (stereo not drawn)	-	-	66	-	-
Cc1ccc(Cl)cc1-n1c(O)c(C=NCCCN2CCOCC2)c(=O)[nH]c1=O	-	-	-	-	-
COc1ccc(OC(=O)N(C)C[C@@H]2OCc3ccccc3-c3c(n(C)c4ccccc34)C(=O)N([C@H](C)CO)C[C@@H]2C)cc1	.	-	.	.	.
CN1C(=O)NC(=O)/C(=C/c2ccc([N+](=O)[O-])s2)C1=O	.	81	.	-	-
CCOC(=O)N(c1ccccc1)P1(=S)OCC(C)O1 (stereo not drawn)	-	-	-	53	-	G6PDH counter-2=-;TbHK1 rescreen=-
CCOC(=O)N(c1ccccc1)P1(=S)OCCO1	-	-	-	-	-
CC(=O)CCC(C)=O	.	-	.	.	-
CCCCOC(=O)COc1cc(C)cc2oc(=O)c3c(c12)CCC3	-	-	-	-	-
O=C(O)c1cccc2c1NC(c1cccc([N+](=O)[O-])c1)C1CC(Sc3ccccc3[N+](=O)[O-])C(Cl)C21 (stereo not drawn)	-	-	94	-	-
COc1ccc(OC)c(-n2c(O)c(C=NCc3ccc4c(c3)OCO4)c(=O)[nH]c2=O)c1	-	-	-	55	-	G6PDH counter-2=-;TbHK1 rescreen=-
COc1ccc(CCn2c(O)c(C=NCc3ccc4c(c3)OCO4)c(=O)[nH]c2=O)cc1OC	-	-	-	-	-
Nc1cnn(-c2ccccc2)c(=O)c1Cl	.	-	.	.	45	HKDC1 act conf2=-
SMILES	G6PDH counter-1	PfGluPho inh	Diaph inh CS	TbHK1 inh	HKDC1 inhibitor	others
Cc1ccc(-n2c(O)c(C=NCc3ccco3)c(=O)[nH]c2=S)cc1C	.	-	.	-	-
O=C1NC(=O)N(c2ccccc2)C(=O)/C1=C\c1ccc([N+](=O)[O-])s1	.	81	.	-	-
O=C(NC1(C(F)(F)F)Oc2ccc(Cl)cc2O1)N1CCC2(CC1)OCCO2 (stereo not drawn)	-	-	52	-	-
COc1ccc(CCNC(=O)c2c(N)n(CCN3CCOCC3)c3nc4ccccc4nc23)cc1	-	-	59	-	-
CCN(CC)C(=O)c1ccc2c(c1)C1C(Cl)C(Sc3ccccc3[N+](=O)[O-])CC1C(C(=O)O)N2 (stereo not drawn)	.	-	.	-	-
O=c1[nH]c2ccccc2o1	-	-	-	-	-
Cc1nc2ccccc2c(=O)n1-c1ccc(Cl)cc1[N+](=O)[O-]	-	-	77	-	-
CCOP(=O)(OCC)c1cc(CC)ccc1O	.	-	.	-	-
C=CCOC(=O)N1Cc2ccccc2-n2nncc2C1	.	-	.	.	.
O=C(NC1(C(F)(F)F)Oc2ccccc2O1)N1CCC2(CC1)OCCO2	-	-	-	-	-
Cc1ccc(OC(=O)N(C)C[C@@H]2OCc3cnnn3CCCC(=O)N([C@H](C)CO)C[C@H]2C)cc1	.	-	.	.	.
Cc1cccc(N2C(=O)NC(=O)/C(=C\c3cc(C)n(-c4sc5c(c4C#N)CCCC5)c3C)C2=O)c1C	-	-	-	-	72	HKDC1 act conf2=-
Cc1ccc(C2(O)CC(C)N(C)CC2C)cc1 (stereo not drawn)	-	-	-	53	-	G6PDH counter-2=-;TbHK1 rescreen=-
CN(C)C(=S)SSC(=S)N(C)C	-	95	-	-	-
CN1C(=O)c2ccccc2NC(=O)[C@]12O[C@@H]2c1ccccc1	-	-	-	-	-
